Test results published in ChEMBL document CHEMBL1127464, “Inhibitors of HIV-1 proteinase containing 2-heterosubstituted 4-amino-3-hydroxy-5-phenylpentanoic acid: synthesis, enzyme inhibition, and antiviral activity” (J Med Chem, 1994).

What was measured:
Renin = biological target: T1, Renin (Homo sapiens, UniProt P00797); test: Selectivity for their inhibitory potency against human renin
T1 sequence (P00797 whole entry): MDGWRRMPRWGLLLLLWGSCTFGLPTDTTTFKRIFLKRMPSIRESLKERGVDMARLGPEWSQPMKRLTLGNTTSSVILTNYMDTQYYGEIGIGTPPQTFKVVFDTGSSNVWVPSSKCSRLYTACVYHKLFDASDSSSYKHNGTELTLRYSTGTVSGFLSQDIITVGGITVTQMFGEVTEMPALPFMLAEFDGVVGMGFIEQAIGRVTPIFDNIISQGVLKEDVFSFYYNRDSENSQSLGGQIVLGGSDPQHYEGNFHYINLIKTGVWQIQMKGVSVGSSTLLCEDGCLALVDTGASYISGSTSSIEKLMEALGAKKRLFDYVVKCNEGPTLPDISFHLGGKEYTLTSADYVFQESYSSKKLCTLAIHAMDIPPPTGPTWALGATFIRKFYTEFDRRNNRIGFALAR

Pepsin A = Pepsin A (Sus scrofa, UniProt P00791); test: Selectivity for their inhibitory potency against porcine pepsin
Pepsin A, sequence (P00791 whole entry): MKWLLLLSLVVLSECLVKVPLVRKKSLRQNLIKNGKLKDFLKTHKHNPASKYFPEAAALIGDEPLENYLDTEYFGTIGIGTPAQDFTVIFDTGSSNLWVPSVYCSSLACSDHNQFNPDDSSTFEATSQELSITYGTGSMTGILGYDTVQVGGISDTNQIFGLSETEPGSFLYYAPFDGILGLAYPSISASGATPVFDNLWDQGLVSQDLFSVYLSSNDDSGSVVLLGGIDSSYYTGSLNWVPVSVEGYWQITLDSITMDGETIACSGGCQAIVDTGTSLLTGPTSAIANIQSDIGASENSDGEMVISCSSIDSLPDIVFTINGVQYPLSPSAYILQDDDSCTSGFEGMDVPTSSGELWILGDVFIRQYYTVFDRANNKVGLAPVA
Procedure, shortened: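 Porcine pepsin assayed in 0.1 M glycine–HCl, pH 2.0, with 0.5% hemoglobin substrate and [14C]methylhemoglobin tracer.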

[1] = biological target: Human immunodeficiency virus type 1 protease (Human immunodeficiency virus 1, UniProt Q72874); test: Inhibitory constant against HIV-1 protease
Procedure, shortened: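 HIV-1 proteinase expressed in E. coli JM 105 and purified to homogeneity. Initial rates were taken from the absorbance decrease at 298 nm. IC50 came from a fit of the initial velocities. Ki was derived from IC50 accounting for enzyme, substrate and Km. Mean of two determinations.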

MT4 [2] = test: Antiviral activity by analysis of p24 antigen concentration for HIV-1 strain IIIB in de novo infected MT-4 cells; assay type: functional, cell-based; conditions: Homo sapiens
[3] = test system: Human immunodeficiency virus 1; test: Antiviral activity by observing cytopathic effect induced by HIV-1 strain IIIB in de novo infected MT-4 cells; assay type: functional, organism-based; conditions: Human immunodeficiency virus 1, MT4
Cathepsin D [4] = biological target: T2, Cathepsin D (Homo sapiens, UniProt P07339); test: (§1) Selectivity for their inhibitory potency against human cathepsin D.
T2 sequence (P07339 65-162 limits assumed): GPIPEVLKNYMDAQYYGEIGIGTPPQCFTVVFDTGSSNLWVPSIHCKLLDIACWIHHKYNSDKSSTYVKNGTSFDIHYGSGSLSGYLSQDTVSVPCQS
T2 sequence (P07339 169-412 limits assumed): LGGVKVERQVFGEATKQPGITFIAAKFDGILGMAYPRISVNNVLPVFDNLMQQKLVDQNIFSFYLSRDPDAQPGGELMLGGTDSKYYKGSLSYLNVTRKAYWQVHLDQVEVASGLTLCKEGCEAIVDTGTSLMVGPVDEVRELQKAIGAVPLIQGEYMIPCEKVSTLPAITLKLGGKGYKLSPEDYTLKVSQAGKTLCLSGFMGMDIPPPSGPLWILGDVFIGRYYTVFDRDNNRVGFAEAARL

MT4 [5] = test: Antiviral activity by analysis of p26 antigen concentration for HIV-2 strain EHO, replication in MT-4 cells; assay type: functional, cell-based; conditions: Homo sapiens
Cathepsin D [6] = biological target: T2, Cathepsin D; test: as §1; assay type: functional

| SMILES | IC50 (Renin) [µM] | IC50 (Pepsin A) [µM] | Ki [1] [µM] | IC50 (MT4 [2]) [µM] | IC50 [3] [µM] | IC50 (Cathepsin D [4]) [µM] | IC50 (MT4 [5]) [µM] | IC50 (Cathepsin D [6]) [µM] |
| --- | --- | --- | --- | --- | --- | --- | --- | --- |
| COc1ccc(CN[C@@H](C(=O)N[C@H](C(=O)NCc2nc3ccccc3[nH]2)C(C)C)[C@H](O)[C@H](Cc2ccccc2)NC(=O)[C@@H](NC(=O)CCc2ccc(O)cc2)C(C)(C)C)cc1 | > 10 | > 10 | 0.013 | 0.021 | 0.096 | > 10 | – | – |
| COc1ccc(CN[C@@H](C(=O)N[C@H](C(=O)NCc2ccccc2)C(C)C)[C@H](O)[C@H](Cc2ccccc2)NC(=O)[C@@H](NC(=O)OCc2ccccc2)C(C)C)cc1 | > 10 | > 10 | 0.0074 | 0.132 | 0.32 | 0.11 | 0.81 | – |
| CC(C)[C@H](NC(=O)[C@H](NCc1ccccc1)[C@H](O)[C@H](Cc1ccccc1)NC(=O)[C@@H](NC(=O)OCc1ccccc1)C(C)(C)C)C(=O)NCc1ccccc1 | > 10 | > 10 | 0.0092 | 0.093 | 0.32 | 0.06 | 1.4 | – |
| CC(C)[C@H](NC(=O)[C@H](NCc1ccc(Cl)cc1)[C@H](O)[C@H](Cc1ccccc1)NC(=O)[C@@H](NC(=O)OCc1ccccc1)C(C)(C)C)C(=O)NCc1nc2ccccc2[nH]1 | > 10 | > 10 | 0.0075 | 0.0113 | 0.034 | 1.8 | 0.24 | – |
| COc1ccc(CN[C@@H](C(=O)N[C@H](C(=O)NCc2nc3ccccc3[nH]2)C(C)C)[C@H](O)[C@H](Cc2ccccc2)NC(=O)[C@@H](NC(=O)OCc2ccccc2)C(C)C)cc1 | > 10 | > 10 | 0.0034 | 0.0097 | 0.025 | 0.38 | 0.46 | – |
| CC(C)[C@H](NC(=O)OCc1ccccc1)C(=O)N[C@@H](Cc1ccccc1)[C@@H](O)[C@@H](NCc1ccccc1)C(=O)N[C@H](C(=O)NCc1ccccc1)C(C)C | > 10 | > 10 | 0.0061 | 0.315 | 0.58 | – | > 3 | 0.035 |
| COc1ccc(CN[C@@H](C(=O)N[C@H](C(=O)NCc2nc3ccccc3[nH]2)C(C)C)[C@H](O)[C@H](Cc2ccccc2)NC(=O)[C@@H](NC(=O)C(C)Oc2ccccc2)C(C)(C)C)cc1 (stereo not given in full) | > 10 | > 10 | 0.006 | 0.0079 | 0.038 | 2 | 0.47 | – |
| COc1ccc(CN[C@@H](C(=O)N[C@H](C(=O)NCc2nc3ccccc3[nH]2)C(C)C)[C@H](O)[C@H](Cc2ccccc2)NC(=O)[C@@H](NC(=O)OCc2ccccc2)C(C)(C)C)cc1 | > 10 | > 10 | 0.0046 | 0.0054 | 0.014 | 1 | 0.385 | – |
